Activity calls are given as the source filed them. The calls are words filed in the database; no cut-off is given here.
Tests used:
Toll-like receptor 4 [1] = biological target: T1, Toll-like receptor 4 (Homo sapiens, UniProt O00206); test: Agonist activity at TLR4 in human PBMC assessed as induction of TNFalpha production after 18 hrs by sandwich ELISA; assay type: functional
Procedure, shortened: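 Human monocytes were isolated by 2 h adherence to tissue-culture plates. They were exposed to compound over a 0–10,000 range in 0.2% aq triethanolamine (TEOA) for 18 h. TNF-α in supernatants was measured by sandwich ELISA. Data are three replicate samples from one of three donors. ED50 was fitted with a four-parameter logistic dose–response model.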

Mus musculus = test: Inhibition of LPS-induced serum TNFalpha production in iv dosed BALB/c mouse after 1.5 hrs by ELISA; assay type: functional, organism-based
Procedure, shortened: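 BALB/c mice (n = 3) were given 5 ng LPS iv, either alone or together with 0.2% TEOA vehicle or test compound. Serum was collected 1.5 h post-injection and TNF-α was measured by ELISA.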

Listeria monocytogenes [2] = test: Inhibition of CRX-527-mediated protection against Listeria monocytogenes infected iv dosed BALB/c mouse administered 2 days prior to bacterial challenge measured after 2 days; assay type: organism-based; settings: in vivo, 48 h
Procedure, shortened: (§1)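 BALB/c mice got AGP iv in 100 µL of 0.2% aq TEOA 2 days before iv challenge with 10^5 L. monocytogenes. Two days after challenge, splenic CFUs were counted by serial dilution of homogenates. Log10 relative protection is control-group log10 CFU/spleen minus test-group log10 CFU/spleen.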

Toll-like receptor 4 [3] = biological target: T1, Toll-like receptor 4; test: Antagonist activity at TLR4 in human PBMC assessed as inhibition of LPS-stimulated TNFalpha production pre-incubated for 30 mins before LPS challenge measured after 18 hrs by ELISA; assay type: functional
Procedure, shortened: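 Adherence-isolated human monocytes were preincubated with compound for 30 min, then stimulated with 100 ng/mL E. coli LPS. Supernatant TNF-α was measured by ELISA after 18 h. IC50 was fitted with a four-parameter logistic dose–response model.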

Influenza A virus [4] = test: Protection against Influenza A/HK/68 virus infected BALB/c mouse assessed as survival at 0.05 mg/kg, intranasal administered 2 days prior to influenza challenge measured after 21 days; assay type: functional; settings: inhaled or nasal
Procedure, shortened: (§2)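 Female/male unspecified BALB/c mice, 8 per group, given compound intranasally in 0.2% aqueous triethanolamine vehicle 2 days before intranasal influenza challenge. Vehicle-only group as control. Read-out is percent survival, recorded over 21 days after viral challenge.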

Listeria monocytogenes [5] = test: Protection against Listeria monocytogenes infected iv dosed BALB/c mouse assessed as reduction in splenic bacteria administered 2 days prior to bacterial challenge measured after 2 days; assay type: functional, organism-based; procedure, shortened: as §1
Influenza A virus [6] = test: Protection against Influenza A/HK/68 virus infected BALB/c mouse assessed as survival at 0.5 mg/kg, intranasal administered 2 days prior to influenza challenge measured after 21 days; assay type: functional; settings: inhaled or nasal; procedure, shortened: as §2
Influenza A virus [7] = test: Protection against Influenza A/HK/68 virus infected BALB/c mouse assessed as survival at 0.005 mg/kg, intranasal administered 2 days prior to influenza challenge measured after 21 days; assay type: functional; settings: inhaled or nasal; procedure, shortened: as §2
Influenza A virus [8] = test: Protection against Influenza A/HK/68 virus infected BALB/c mouse assessed as survival at 5 mg/kg, intranasal administered 2 days prior to influenza challenge measured after 21 days; assay type: functional; settings: inhaled or nasal; procedure, shortened: as §2

T1 sequence (O00206 whole entry): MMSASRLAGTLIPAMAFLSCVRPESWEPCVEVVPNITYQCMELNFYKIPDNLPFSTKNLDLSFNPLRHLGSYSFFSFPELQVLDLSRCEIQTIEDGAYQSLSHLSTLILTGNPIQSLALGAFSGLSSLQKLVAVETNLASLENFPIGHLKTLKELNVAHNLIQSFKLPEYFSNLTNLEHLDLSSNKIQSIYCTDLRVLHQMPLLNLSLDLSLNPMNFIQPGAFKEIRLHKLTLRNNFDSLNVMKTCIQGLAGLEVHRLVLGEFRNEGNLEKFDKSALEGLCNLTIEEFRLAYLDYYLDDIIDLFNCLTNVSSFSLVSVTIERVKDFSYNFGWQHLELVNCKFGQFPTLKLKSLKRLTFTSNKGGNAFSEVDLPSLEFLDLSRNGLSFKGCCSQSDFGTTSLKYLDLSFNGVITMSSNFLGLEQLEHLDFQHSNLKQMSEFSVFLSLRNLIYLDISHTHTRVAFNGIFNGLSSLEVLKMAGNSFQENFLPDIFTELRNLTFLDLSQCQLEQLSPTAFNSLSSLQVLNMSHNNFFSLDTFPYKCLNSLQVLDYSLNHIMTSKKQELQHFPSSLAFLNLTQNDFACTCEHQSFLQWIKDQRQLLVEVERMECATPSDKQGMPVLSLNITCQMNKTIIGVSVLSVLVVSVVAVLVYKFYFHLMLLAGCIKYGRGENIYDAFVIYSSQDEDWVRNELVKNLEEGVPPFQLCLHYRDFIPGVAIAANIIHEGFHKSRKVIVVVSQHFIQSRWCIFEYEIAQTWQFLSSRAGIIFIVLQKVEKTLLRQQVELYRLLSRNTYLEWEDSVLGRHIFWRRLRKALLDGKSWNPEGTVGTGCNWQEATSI

CCCCCCCCCCC[C@H](CC(=O)N[C@H]1[C@H](OC[C@H](NC(=O)C[C@@H](CCCCCCCCCCC)OCCCCCC)C(=O)O)O[C@H](CO)[C@@H](OP(=O)(O)O)[C@@H]1OC(=O)C[C@@H](CCCCCCCCCCC)OCCCCCC)OCCCCCC
Activity (Toll-like receptor 4 [1]): inactive
Activity (Mus musculus): inactive
Activity (Listeria monocytogenes [2]): Not Active
IC50 (Toll-like receptor 4 [3]): 5.3 nM

CCCCCCCCCCC[C@H](CC(=O)N[C@H]1[C@H](OC[C@H](NC(=O)C[C@@H](CCCCCCCCCCC)OC(=O)CCCCCCCCC)C(=O)O)O[C@H](CO)[C@@H](OP(=O)(O)O)[C@@H]1OC(=O)C[C@@H](CCCCCCCCCCC)OC(=O)CCCCCCCCC)OC(=O)CCCCCCCCC
survival at 0.05 mg/kg (Influenza A virus [4]): 70%
Activity (Listeria monocytogenes [5]): Active
survival at 0.5 mg/kg (Influenza A virus [6]): 70%
ED50 (Toll-like receptor 4 [1]): 0.39 nM
survival at 0.005 mg/kg (Influenza A virus [7]): 30%
survival at 5 mg/kg (Influenza A virus [8]): 100%
Activity (Toll-like receptor 4 [3]): inactive

CCCCCCCCCCC[C@H](CC(=O)N[C@H]1[C@H](OC[C@H](NC(=O)C[C@@H](CCCCCCCCCCC)OC(=O)CCCCC)C(=O)O)O[C@H](CO)[C@@H](OP(=O)(O)O)[C@@H]1OC(=O)C[C@@H](CCCCCCCCCCC)OC(=O)CCCCC)OC(=O)CCCCC
Activity (Toll-like receptor 4 [1]): inactive
Activity (Mus musculus): Active
Activity (Listeria monocytogenes [2]): Dose-dependent effect
IC50 (Toll-like receptor 4 [3]): 2.4 nM

CCCCCCCCCCC[C@H](CC(=O)N[C@H]1[C@H](OC[C@H](NC(=O)C[C@@H](CCCCCCCCCCC)OCCCCCCCCCC)C(=O)O)O[C@H](CO)[C@@H](OP(=O)(O)O)[C@@H]1OC(=O)C[C@@H](CCCCCCCCCCC)OCCCCCCCCCC)OCCCCCCCCCC
survival at 0.05 mg/kg (Influenza A virus [4]): 60%
Activity (Listeria monocytogenes [5]): Active
survival at 0.5 mg/kg (Influenza A virus [6]): 80%
ED50 (Toll-like receptor 4 [1]): 0.17 nM
survival at 0.005 mg/kg (Influenza A virus [7]): 20%
survival at 5 mg/kg (Influenza A virus [8]): 100%
Activity (Toll-like receptor 4 [3]): inactive

Source: ChEMBL document CHEMBL1152248, “The 'Ethereal' nature of TLR4 agonism and antagonism in the AGP class of lipid A mimetics” (Bioorg Med Chem Lett, 2008)
